The list is not random: actives were taken first. Their share in the collection is about 1.9%.
HCV core dimer: blocks dimerization of HCV core protein | TR-FRET GST/Flag-core106 dimerization, 1536-well | inhibition, % at 5 µM | hit rate 0.33% among 300,000 | AID 1899;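 active = inhibition above the mean of all tested compounds plus 3 SD, set per screening campaign, cut at about 45% in these data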
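assay system = GST-tagged and Flag-tagged HCV core protein residues 1-106 | controls = unlabelled core106 and no-GST-core106 wells | incubation = compound-protein-antibody incubation 4 h at 22.5 °C | probe or stimulus = Eu donor and XL665 acceptor anti-tag antibodies | read-out = % inhibition based on acceptor/donor emission ratio | signal = TR-FRET 671 and 617 nm emission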
VIM-2 inhibitor: inhibitors of Pseudomonas aeruginosa VIM-2 metallo-beta-lactamase. AID 1527. purified VIM-2, nitrocefin hydrolysis, epi-absorbance fluorescence. inhibition, % at 5.6 µM. hit rate 0.89% among 290,000;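 active = inhibition above the mean of all tested compounds plus 3 SD, cutoff set per screening run, cut at about 7.5% in these data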;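 note: red hydrolysis product quenches plate fluorescence so inhibitors raise well fluorescence; 0% = enzyme with DMSO and 100% = DMSO without enzyme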
IMP-1 inhibitor: inhibitors of Pseudomonas aeruginosa IMP-1 metallo-beta-lactamase; purified IMP-1, nitrocefin hydrolysis, epi-absorbance fluorescence; inhibition, % at 5.6 µM; hit rate 0.45% among 290,000; AID 1556;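 active = inhibition above the mean plus 3 SD of all compounds in the same screening run, cut at about 4.5% in these data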;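 note: 0% = IMP-1 with DMSO and 100% = DMSO wells lacking enzyme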
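System: Purified IMP-1 | Read-out basis: Percent enzyme inhibition | Controls: IMP-1 with DMSO as 0%, enzyme-free DMSO as 100% | Replicates: One well per compound | Doses: 5.6 µM nominal single concentration | Detection: Epi-absorbance fluorescence, 480 nm excitation, 530 nm emission | Incubation: 25 °C, 15 min preincubation, 25 min reaction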
NadD inh: NadD (S. aureus) enzyme inhibition. purified NadD enzyme, colorimetric absorbance read-out. inhibition, % at 20 µM. hit rate 0.78% among 360,000. AID 602399; in the data active = inhibition above about 26%
Starred values were filed as active, the others as inactive; x = not tested or not shown.

SMILES	HCV core dimer	VIM-2 inhibitor	IMP-1 inhibitor	NadD inh
Nc1ccc2nc(-c3ccc(-c4nc5ccc(N)cc5[nH]4)cc3)[nH]c2c1	-27	-3	-4	x
c1ccc(-c2ccc3c(c2)c2c4n3CCN=C4CCC2)cc1	-1	-1	5.3*	17
O=C(N/N=C/c1ccc2ccccc2c1)c1ccc(COc2ccc3c(c2)CCC3)o1	50*	-2	-2	1
CSc1nc(NCC(C)C)c2c3c(sc2n1)CN(C)CC3	-2	8.4*	0	-4
Cc1csc2nc3ccccc3c(=O)n12	4	7.8*	0	1
Cc1ccc(NC(=O)COc2ccccc2)c(NC(=O)c2ccco2)c1	-3	-3	-2	-1
COc1ccccc1/C=C/C=C1\Oc2c(ccc(O)c2CN(C)C)C1=O	-5	2	9.1*	3
COc1ccc(C#Cc2ccc3c(=O)c4ccccc4n(C)c3c2)cc1	-12	1	0	x
Cc1cccc(NC(=O)CN2C(=O)N/C(=C/c3ccc(C)o3)C2=O)c1	-2	-4	-4	2
Cc1noc(C)c1COc1ccc(C(=O)N2CCN(c3ccccn3)CC2)cc1	2	x	x	-7
C#CCOCCOCCOCCNc1nc(N2CCN(C(=O)[C@H](CCC(=O)O)n3cc(C(N)Cc4ccc(O)cc4)nn3)CC2)nc(N2CCN(C(=O)[C@H](CCC(=O)O)n3cc(C(N)[C@H](C)CC)nn3)CC2)n1 (stereo partly drawn)	-15	0	5.2*	3
O=C(CSc1ccc(-c2ccco2)nn1)c1ccccc1	48*	-3	-3	3
COc1cc2c(cc1OC)C(c1cccs1)N(C(=S)NC(C)C)CC2 (stereo not drawn)	2	1	-2	-6
O=C(CN(C(=O)CCC(=O)Nc1ccccn1)c1ccc2c(c1)OCO2)NCc1ccc(F)cc1	8	-2	-3	-2
COc1ccccc1C#Cc1ccc2c(=O)c3ccccc3n(C)c2c1	1	0	6.8*	1
O=C(CN1C(=O)c2cccc3cccc1c23)Nc1ccc(S(=O)(=O)N2CCOCC2)cc1	-3	-2	-5	2
Cc1ccc(N2CCCn3c2cc(C)c(C#N)c3=O)cc1Cl	3	7.8*	-1	10
Cc1ccc(/C=C/C(=O)N2CCc3ccccc32)o1	63*	-4	-2	2
CC(=O)c1ccc(N2CCN(CC(=O)NCc3ccccc3)CC2)cc1	5	1	6.5*	-5
COc1cc(OC)c(N(C)S(=O)(=O)c2cccc(C(=O)OCC(=O)N(C)C3CCCCC3)c2)cc1Cl	x	x	x	1
Cn1c(=O)cc(SCC(=O)NCCCN2CCOCC2)c2ccccc21	-3	-1	-4	-3
COc1ccc(Nc2cc(C)c3c(O)cccc3n2)cc1	1	8.8*	-1	-2
CCN(CC)C(=O)CSc1nnc(-c2cc3ccccc3cc2O)n1CC	0	10*	-2	6
O=C(NNC(=O)c1ccccc1-c1ccccc1C(=O)O)c1ccccc1	2	-3	-2	0
O=C(CC(CC(=O)c1ccccc1)C(=O)O)c1ccccc1	1	8.9*	-4	1
SMILES	HCV core dimer	VIM-2 inhibitor	IMP-1 inhibitor	NadD inh
CCN(CC)CCNc1nc(SC)nc2sc3c(c12)CCN(C)C3	-5	11*	0	-2
CCN(CC)C(=O)CSc1nc2ccccc2c(=O)n1CC	0	1	-3	-1
Cc1ccc(-c2nnc(N3CCCCC3)c3ccccc23)cc1S(=O)(=O)N1CCN(C)CC1	9	-1	-3	-3
O=C(O)c1cc(N2N=C(C(F)(F)F)/C(=C/C=C/c3ccco3)C2=O)ccc1Cl	x	-2	-3	42*
c1ccc2c(c1)oc1c(N3CCOCC3)ncnc12	4	1	-3	1
COc1ccc(C2C(C#N)=C(N)N(c3sc4c(c3C#N)CCCC4)C3=C2C(=O)CC(C)(C)C3)cc1 (stereo not drawn)	40	-1	4.7*	15
COCCCN(C(=S)Nc1c(C)cc(C)cc1C)C(C)c1ccccn1 (stereo not drawn)	1	-2	-1	-7
O=C(CN1c2cccc3cccc(c23)S1(=O)=O)Nc1ccc(S(=O)(=O)N2CCOCC2)cc1	56*	0	-1	20
C#CCOCCOCCOCCNc1nc(N2CCN(C(=O)[C@H]([C@@H](C)CC)n3cc([C@@H](N)CO)nn3)CC2)nc(N2CCN(C(=O)[C@H](CCCCN)n3cc([C@@H](N)C(C)CC)nn3)CC2)n1 (stereo partly drawn)	3	-1	14*	-2
CCOC(=O)c1ccc(N2C(=O)C3CC=CCC3C2=O)cc1 (stereo not drawn)	-2	-2	-4	-5
Cc1cc(C)c2nc(-c3ccccn3)cc(C(=O)N3CCCC3)c2c1	48*	-4	-2	9
Cc1ccc(-c2nnc3c4ccccc4c(C)nn23)cc1S(=O)(=O)N1CCN(C)CC1	5	12*	-2	-7
CN(C)C(=O)c1ccc(Nc2ncnc3sc4c(c23)CCCCC4)cc1	8	0	-1	-1
COCCNc1nc(SC)nc2sc3c(c12)CCN(C)C3	0	9.8*	0	-2
O=C(COC(=O)CCN=C1NS(=O)(=O)c2ccccc21)NNC(=O)c1ccccc1	6	x	x	-3
CCOC(=O)c1ccc(N2C(=O)C3C(C2=O)C(C(=O)c2ccc(Cl)cc2)N2CCCC32)cc1 (stereo not drawn)	74*	-4	-3	28
Cc1cc(Cl)n2c(nc3cc(F)c(F)cc32)c1C#N	x	4	-1	0
COc1ccc(Cl)cc1NC(=O)C(C)OC(=O)Cn1cc(C(F)(F)F)ccc1=O (stereo not drawn)	x	x	x	-5
COc1ccc(OC)c(N2CC(O)=C(c3nc4ccccc4s3)C2=N)c1	10	-3	4.5*	-2
COc1ccc(OC)c(C(=O)COC(=O)c2cccnc2Cl)c1	-2	-6	-6	-5
COc1ccc(C(=O)COC(=O)c2cccnc2Cl)c(OC)c1	68*	-1	-5	3
NC(=S)c1cc2cc(Cl)ccc2oc1=O	1	2	7.0*	3
O=C(NCc1ccco1)Nc1cccc(-c2ccccc2)c1	x	x	x	0
CCn1c(C)cc(/C=C2\NC(=O)N(CC(=O)Nc3cccc(C)c3)C2=O)c1C	32	-3	-4	43*
CC(C)(C)C(=O)NC(=S)Nc1ccc(Cc2ccncc2)cc1	-6	2	7.7*	4
SMILES	HCV core dimer	VIM-2 inhibitor	IMP-1 inhibitor	NadD inh
O=C(CSC1CC(=O)N(c2ccc(C(=O)O)cc2)C1=O)Nc1ccc(Cl)cc1 (stereo not drawn)	-3	0	-3	-6
COC1(OC)C=CC(=O)C=C1NC(=O)c1ccccc1OC(C)=O	-14	x	x	-4
CCOC(=O)c1ccc(N2N=C(C)/C(=C/C=C/c3ccco3)C2=O)cc1	4	0	-3	3
COc1ccc2c(c1OC)C(=O)N1C2SC(C)(C)[C@H]1C(=O)NC(C)C (stereo partly drawn)	3	-2	-5	0
Cc1ccc(C)c(CSc2nnc([C@@H]3CCCN3)o2)c1	1	3	5.0*	-1
CC(C)c1ccc(S(=O)(=O)/N=C2/C=C(Sc3ncn[nH]3)C(=O)c3ccccc32)cc1	-6	4	0	83*

From PubChem BioAssay
